The list is not random: actives were taken first. Their share in the collection is about 2%.
CDK5 p35 inh: inhibitors of human CDK5/p35 kinase, primary screen, biochemical, single concentration; Recombinant CDK5/p35, ADP-Glo luminescence, 60 min; inhibition, % at 10 µM; 0.01% of 330,000 active;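 active means highest replicate inhibition of at least 50% and at least 75% of replicates reaching 50%; inconclusive means only one of the two criteria met; inactive means both criteria failed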;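 further: plate controls were DMSO neutral control for no effect and GW8510 at 10 µM for full effect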
SR-BI uptake up: activators of SR-BI mediated DiI-HDL uptake, primary screen, ldlA[mSR-BI] CHO cells, DiI fluorescence; 3 h; 100 = double the neutral-control signal; activation, % at 12.5 µM; 0.096% of 320,000 active; AID 504775, 2011;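 active means mean replicate activation of at least 60% and every replicate at or above 60%; inconclusive means mean or all-replicate condition met, but not both; inactive means mean below 60% and not all replicates reaching 60%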;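 further: 0% = median plate neutral-control signal and 100% = twice that signal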
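Test system: SR-BI-overexpressing, LDLR-lacking CHO cells. Measured by: DiI fluorescence, bottom read. Medium: Ham's F12 with 0.5% BSA, HEPES 25 mM, pH 7.4. Timing: 3 h uptake period with compound, 37 °C.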
SR-BI HDL uptake: inhibitors of SR-BI mediated HDL lipid uptake, primary screen, ldlA[mSR-BI] cells, fluorescence, single point; Scavenger receptor class B member 1 (Mus musculus), Q61009; AID 488896, 2010; 0.96% of 320,000 active; inhibition, % at 12.5 µM; ldlA[mSR-BI] CHO cells, DiI-HDL uptake fluorescence, 3 h;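 active means mean replicate inhibition of at least 70% and a set share of replicates each scoring 70 or more; inconclusive means meets just one of the two criteria; inactive means fails both criteria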;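 further: 0% = median of neutral control wells and 100% = median of positive control wells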
Target sequence (Q61009 whole entry, looked up): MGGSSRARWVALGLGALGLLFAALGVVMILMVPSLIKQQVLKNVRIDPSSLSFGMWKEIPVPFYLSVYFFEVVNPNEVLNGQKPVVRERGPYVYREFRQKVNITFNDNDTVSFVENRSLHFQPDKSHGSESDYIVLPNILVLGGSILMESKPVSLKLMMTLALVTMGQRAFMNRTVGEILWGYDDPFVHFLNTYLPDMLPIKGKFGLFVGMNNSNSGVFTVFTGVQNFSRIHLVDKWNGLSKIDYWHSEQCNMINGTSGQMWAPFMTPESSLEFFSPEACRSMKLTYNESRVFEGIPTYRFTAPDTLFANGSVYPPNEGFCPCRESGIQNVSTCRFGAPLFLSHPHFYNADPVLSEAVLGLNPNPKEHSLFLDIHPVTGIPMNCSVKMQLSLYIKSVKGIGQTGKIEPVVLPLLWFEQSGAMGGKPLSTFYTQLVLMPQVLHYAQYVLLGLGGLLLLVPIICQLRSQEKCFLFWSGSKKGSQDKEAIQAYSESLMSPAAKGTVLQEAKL
dFosB act: activators of delta FosB homodimer, primary screen, biochemical, fluorescence polarization, TAMRA-CDK5 oligo, single point | activation, % at 25 µM | AID 493131, 2011 | 0.99% of 340,000 active | purified delta FosB; percent of positive-control signal above neutral wells | Protein FosB (Mus musculus), P13346;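 active means mean activation above about 17%, with every replicate also reaching it, limit read from the data, passing the limit was not always enough; inconclusive means only one of the two conditions met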
* hit, by the source's call; ? = inconclusive; · = no result given.

SMILES	CDK5 p35 inh	SR-BI uptake up	SR-BI HDL uptake	dFosB act
CCNC(=S)NNC(=O)c1ccncc1	0	17	-17	-10
COc1ccc(CNC(=O)Nc2cccc(Cl)c2)cc1	-1	-14	14	24*
Cc1nnc2ccc(-c3cccc(NC(=O)Cc4cccs4)c3)nn12	0	·	·	-32
CCCCCCOc1ccc(/C(C)=N/NC2=NCCN2)cc1[N+](=O)[O-]	-3	-4	4	55*
COc1ccccc1/C=C\C(=O)NCC(=O)N/N=C/c1cccc(OC)c1O	0	6	-6	30*
CCC(=NNC(=O)c1ccc2c(c1)nc(C)n2CC)c1cc(F)ccc1O	-1	-114	114*	-3
CSc1ncccc1C(=O)OCC(=O)NC1CCC(C)CC1 (stereo not drawn)	1	-3	3	4
COCCOC(=O)c1c(NC(=O)CN2c3ccccc3CC2C)sc(C(N)=O)c1C (stereo not drawn)	1	-54	54	-4
Cc1onc(-c2c(F)cccc2Cl)c1C(=O)OCC(=O)Nc1cccc(S(=O)(=O)N(C)C)c1	-1	-24	24	-9
CC(Oc1ccccc1F)c1nnc(SCC(=O)N(c2ccccc2)C2CCS(=O)(=O)C2)o1 (stereo not drawn)	0	-6	6	3
Oc1ccccc1-c1nc(NC2CCCC2)c2ccccc2n1	1	-82	82*	-11
Cc1ccc(-c2noc(CCC(=O)Nc3ccccc3C)n2)cc1	-5	-20	20	2
CC(C)(C)c1ccc(C(=O)OCC(=O)Nc2sc3c(c2C#N)CCC3)cc1	-1	4	-4	0
Oc1ccc(Nc2nc3ccccc3nc2Nc2ccc(O)cc2)cc1	-1	-90	90*	-7
CC(=O)c1sc(NC(=O)c2ccccc2F)nc1-c1ccccc1	-1	-6	6	-11
O=C(CCc1nc2ccccc2c(=O)[nH]1)Nc1ccc(Cl)c(Cl)c1	-1	12	-12	8
O=c1cc(N2CCN(c3ccc(F)cc3)CC2)[nH]c(=O)n1Cc1ccc(F)cc1	-1	0	0	-2
CCOC(=O)N1CCC(N2C(=O)c3ccc(C(=O)NCCOC)cc3C2=O)CC1	2	2	-2	1
CN(CCc1ccccc1)C1CCCN(S(=O)(=O)N(C)C)C1 (stereo not drawn)	0	9	-9	2
CCc1ccc(N=c2c([N+](=O)[O-])nn(-c3ccccc3)n2O)cc1	-1	-15	15	-7
COc1cc(OC)cc(-c2c(C#Cc3ccsc3)c3cc(-c4ccc(OC)nc4)ccc3n2C)c1	1	-46	46	-3
COc1cc(C(=O)N2CCc3ccccc32)c([N+](=O)[O-])cc1OC	1	11	-11	-1
CCOc1ccccc1NC(=O)CN1CCN(Cc2ccccc2)CC1	2	12	-12	-7
COc1ccc(Cl)cc1NC(=O)NCc1ccccn1	-5	-11	11	-1
COc1ccc(C2Nc3ccccc3C(=O)N2c2ccc(C)cc2)cc1Cn1nc(C)c([N+](=O)[O-])c1C (stereo not drawn)	-4	1	-1	-8
SMILES	CDK5 p35 inh	SR-BI uptake up	SR-BI HDL uptake	dFosB act
COc1ccc(-c2nc(-c3ccc(O)cc3O)cs2)cc1OC	-1	-91	91*	-27
COc1cc2nc(NCCCN3CCN(C)CC3)n3nc(-c4ccccc4)nc3c2cc1OC	0	1	-1	166*
COc1ccc(OC)c2nc3c(C(=O)NCCN(C)C)cccc3nc12	2	13	-13	87*
O=C(CCc1ccccc1)Nc1cc(S(=O)(=O)N2CCOCC2)ccc1N1CCCC1	1	4	-4	-3
CN1CCN(CC(O)COC(c2ccc(Cl)cc2)c2ccc(Cl)cc2)CC1 (stereo not drawn)	0	40	-40	22*
COc1ccc(-c2cc3c(=O)n(CC(=O)Nc4cccc(Cl)c4)nc(C)n3n2)cc1	1	-25	25	24*
COc1ccc(N2CC(O)=C(c3nc(-c4ccccc4)cs3)C2=N)cc1	-1	·	·	-4
CC(=O)Nc1ccc(NC(=O)c2cc(-c3ccccc3)nc3ccccc23)cc1	0	-75	75*	6
Cc1ccnc(NC(=O)COc2c(C)cc(C)cc2[N+](=O)[O-])c1	0	-98	98*	3
CCCOc1ccc(Br)cc1/C=N/NC(=O)c1cc(OC)c(OC)c(OC)c1	1	-76	76*	-7

Screening results from PubChem BioAssay.
